ChEMBL document CHEMBL1212912, “Phenylsulfonylfuroxans as modulators of multidrug-resistance-associated protein-1 and P-glycoprotein” (J Med Chem, 2010)
pEC50: −log10 of the molar value. The source made the active and inactive calls. The rule behind the calls is not given here.

Columns and labels:
[1] = target: ATP-dependent translocase ABCB1 (Homo sapiens, UniProt P08183); assay: Inhibition of MDR1 expressed in MDCK cells assessed as calcein AM accumulation by fluorescence assay; assay type: cell-based
Summary of the method: (§1)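 MDCK cells overexpressing MRP1 or MDR1 (P-gp) were seeded at 50,000/well and grown to confluence overnight. Compound in medium was added for 30 min at 37°C, then calcein-AM (2.5 µM final, in PBS) for 30 min. Cells were washed 3× with ice-cold PBS and fluorescence read at ex 485/em 535 nm. The increase over untreated basal level was fitted against log[dose] to give EC50.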

[2] = test system: MDCK; assay: Inhibition of Pgp-mediated doxorubicine accumulation in MDCK cells assessed as nitreated-Pgp level at 10 uM by immunoprecipitation; assay type: cell-based; details: Canis lupus familiaris
[3] = target: Multidrug resistance-associated protein 1 (Homo sapiens, UniProt P33527); assay: […] MRP1 expressed in MDCK cells assessed as calcein AM accumulation by fluorescence assay; assay type: cell-based; summary of the method: as §1
[4] = test system: MDCK; assay: Antiproliferative activity against MDCK cells at 10 uM by MTT assay; assay type: cell-based, Canis lupus familiaris; details: dog
Summary of the method: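 MDCK-MDR1 cells grown in DMEM high glucose with 10% FBS and 2 mM glutamine at 37°C in 5% CO2. Seeded at 20000 cells/well, then treated next day with compound at 10 μM with solvent controls. MTT 0.5 mg/mL added after 24 or 48 h and incubated 3 h at 37°C. Formazan dissolved in DMSO; absorbance read at 570 and 630 nm.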

Chain of ATP-dependent translocase ABCB1 (P08183 whole entry): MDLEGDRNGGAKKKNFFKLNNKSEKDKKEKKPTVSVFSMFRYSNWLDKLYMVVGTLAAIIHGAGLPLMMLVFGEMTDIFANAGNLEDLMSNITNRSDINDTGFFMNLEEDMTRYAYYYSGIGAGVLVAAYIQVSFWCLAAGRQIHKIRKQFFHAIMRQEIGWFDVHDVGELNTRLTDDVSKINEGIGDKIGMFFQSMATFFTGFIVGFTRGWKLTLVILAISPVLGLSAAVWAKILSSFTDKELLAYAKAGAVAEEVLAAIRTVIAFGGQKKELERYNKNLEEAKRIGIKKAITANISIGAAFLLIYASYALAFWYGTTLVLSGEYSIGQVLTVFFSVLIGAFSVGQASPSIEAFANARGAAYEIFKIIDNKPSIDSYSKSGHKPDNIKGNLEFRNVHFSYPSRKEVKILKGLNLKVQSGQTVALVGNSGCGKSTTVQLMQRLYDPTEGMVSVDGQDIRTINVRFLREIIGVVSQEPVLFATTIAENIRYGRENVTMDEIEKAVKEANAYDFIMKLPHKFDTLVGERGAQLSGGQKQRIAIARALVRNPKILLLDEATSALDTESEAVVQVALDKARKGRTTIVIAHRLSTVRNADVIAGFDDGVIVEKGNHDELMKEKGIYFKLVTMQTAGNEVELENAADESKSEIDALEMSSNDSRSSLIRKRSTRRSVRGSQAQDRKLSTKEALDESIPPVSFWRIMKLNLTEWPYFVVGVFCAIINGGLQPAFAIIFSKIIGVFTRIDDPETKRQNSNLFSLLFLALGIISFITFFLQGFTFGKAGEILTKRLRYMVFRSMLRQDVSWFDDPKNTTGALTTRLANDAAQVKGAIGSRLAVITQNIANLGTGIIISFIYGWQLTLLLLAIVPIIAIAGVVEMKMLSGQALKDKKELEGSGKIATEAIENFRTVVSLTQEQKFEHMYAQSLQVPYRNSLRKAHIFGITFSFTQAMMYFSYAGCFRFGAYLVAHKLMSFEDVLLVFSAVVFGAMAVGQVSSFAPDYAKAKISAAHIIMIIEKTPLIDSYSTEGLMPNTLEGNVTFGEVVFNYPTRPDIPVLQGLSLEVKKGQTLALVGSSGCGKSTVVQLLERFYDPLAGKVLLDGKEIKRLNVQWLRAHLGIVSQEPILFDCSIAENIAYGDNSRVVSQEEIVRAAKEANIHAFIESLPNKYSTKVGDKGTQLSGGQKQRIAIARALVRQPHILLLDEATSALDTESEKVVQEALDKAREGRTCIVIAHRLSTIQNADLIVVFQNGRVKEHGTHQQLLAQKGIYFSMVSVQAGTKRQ
Chain of Multidrug resistance-associated protein 1 (P33527 whole entry): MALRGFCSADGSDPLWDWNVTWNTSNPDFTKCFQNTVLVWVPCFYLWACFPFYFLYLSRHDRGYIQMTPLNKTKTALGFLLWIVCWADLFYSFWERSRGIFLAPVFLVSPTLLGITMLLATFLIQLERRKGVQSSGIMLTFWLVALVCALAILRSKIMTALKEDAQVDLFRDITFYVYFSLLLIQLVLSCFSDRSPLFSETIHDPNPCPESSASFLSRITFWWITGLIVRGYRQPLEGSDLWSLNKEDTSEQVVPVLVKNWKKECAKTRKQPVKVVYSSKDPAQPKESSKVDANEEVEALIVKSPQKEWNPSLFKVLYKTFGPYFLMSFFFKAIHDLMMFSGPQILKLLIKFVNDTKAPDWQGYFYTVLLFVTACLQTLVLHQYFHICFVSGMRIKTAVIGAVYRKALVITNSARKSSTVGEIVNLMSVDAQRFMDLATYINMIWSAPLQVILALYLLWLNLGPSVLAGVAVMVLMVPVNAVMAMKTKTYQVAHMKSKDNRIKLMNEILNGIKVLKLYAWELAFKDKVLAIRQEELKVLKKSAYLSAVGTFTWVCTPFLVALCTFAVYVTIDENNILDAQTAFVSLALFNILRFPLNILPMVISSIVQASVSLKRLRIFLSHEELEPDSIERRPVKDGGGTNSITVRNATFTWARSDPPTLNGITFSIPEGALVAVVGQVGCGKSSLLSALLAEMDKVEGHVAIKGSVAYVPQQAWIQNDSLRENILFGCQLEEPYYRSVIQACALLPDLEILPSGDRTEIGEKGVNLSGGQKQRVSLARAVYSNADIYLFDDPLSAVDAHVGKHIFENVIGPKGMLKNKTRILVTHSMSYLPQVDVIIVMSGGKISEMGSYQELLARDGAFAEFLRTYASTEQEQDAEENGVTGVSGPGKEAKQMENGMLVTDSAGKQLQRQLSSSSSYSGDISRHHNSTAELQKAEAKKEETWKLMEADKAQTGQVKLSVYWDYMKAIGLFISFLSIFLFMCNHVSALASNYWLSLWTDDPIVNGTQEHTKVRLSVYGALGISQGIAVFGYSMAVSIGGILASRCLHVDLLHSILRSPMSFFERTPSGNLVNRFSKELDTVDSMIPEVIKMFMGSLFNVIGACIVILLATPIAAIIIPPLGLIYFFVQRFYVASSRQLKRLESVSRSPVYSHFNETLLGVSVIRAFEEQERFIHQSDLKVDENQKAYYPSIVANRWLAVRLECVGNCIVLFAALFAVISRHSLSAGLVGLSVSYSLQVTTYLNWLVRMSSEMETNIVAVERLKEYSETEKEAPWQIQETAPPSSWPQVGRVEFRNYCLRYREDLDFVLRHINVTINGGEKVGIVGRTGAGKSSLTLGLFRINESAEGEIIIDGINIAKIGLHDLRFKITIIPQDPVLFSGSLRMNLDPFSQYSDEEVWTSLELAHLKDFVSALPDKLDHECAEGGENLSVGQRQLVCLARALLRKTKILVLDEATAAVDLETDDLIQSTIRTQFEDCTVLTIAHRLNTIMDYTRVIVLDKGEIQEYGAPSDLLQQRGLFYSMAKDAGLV

Cc1c(-c2ccccc2)no[n+]1[O-]
pEC50 [1]: < 4.00

Cc1c(S(=O)(=O)c2ccccc2)no[n+]1[O-]
pEC50 [1]: < 4.00

NC(=O)c1no[n+]([O-])c1-c1ccccc1
pEC50 [1]: < 4.00

CCCCCCOc1no[n+]([O-])c1S(=O)(=O)c1ccccc1
Activity [2]: Active
pEC50 [1]: 5.47
pEC50 [3]: 4.92

CC(C)Oc1no[n+]([O-])c1S(=O)(=O)c1ccccc1
pEC50 [1]: 5.67
pEC50 [3]: 4.20
Activity [4]: 30%

CCCCCCCCCCOc1no[n+]([O-])c1S(=O)(=O)c1ccccc1
pEC50 [1]: 5.48

COc1no[n+]([O-])c1-c1ccccc1
pEC50 [1]: < 4.00

NS(=O)(=O)c1no[n+]([O-])c1-c1ccccc1
pEC50 [1]: < 4.00

CCCCOc1no[n+]([O-])c1S(=O)(=O)c1ccccc1
Activity [2]: Active
pEC50 [1]: 5.65
pEC50 [3]: 5.12

NC(=O)c1c(-c2ccccc2)no[n+]1[O-]
pEC50 [1]: < 4.00

CCC(C)Oc1no[n+]([O-])c1S(=O)(=O)c1ccccc1 (stereo not drawn)
pEC50 [1]: 5.65
pEC50 [3]: 4.34
Activity [4]: 45%

NS(=O)(=O)c1c(-c2ccccc2)no[n+]1[O-]
pEC50 [1]: < 4.00

NC(=O)c1no[n+]([O-])c1S(=O)(=O)c1ccccc1
pEC50 [1]: 4.30
pEC50 [3]: 4.07

COc1c(-c2ccccc2)no[n+]1[O-]
pEC50 [1]: < 4.00

Cc1no[n+]([O-])c1S(=O)(=O)c1ccccc1
pEC50 [1]: 4.55

Nc1no[n+]([O-])c1-c1ccccc1
pEC50 [1]: < 4.00

NC(=O)c1c(S(=O)(=O)c2ccccc2)no[n+]1[O-]
pEC50 [1]: 4.28

O=S(=O)(c1ccccc1)c1no[n+]([O-])c1-c1ccccc1
pEC50 [1]: 4.34

N#Cc1no[n+]([O-])c1-c1ccccc1
pEC50 [1]: < 4.00

N#Cc1c(S(=O)(=O)c2ccccc2)no[n+]1[O-]
pEC50 [1]: 4.26
pEC50 [3]: 4.14

Nc1c(-c2ccccc2)no[n+]1[O-]
pEC50 [1]: < 4.00

CCCCCCOc1nonc1S(=O)(=O)c1ccccc1
pEC50 [1]: 4.49

O=S(=O)(c1ccccc1)c1c(-c2ccccc2)no[n+]1[O-]
pEC50 [1]: 5.00

O=S(=O)(c1ccccc1)c1c(Oc2ccccc2)no[n+]1[O-]
pEC50 [1]: 4.69
pEC50 [3]: 4.87

CCCCCCCCOc1no[n+]([O-])c1S(=O)(=O)c1ccccc1
pEC50 [1]: 5.34

CCOc1no[n+]([O-])c1S(=O)(=O)c1ccccc1
pEC50 [1]: 4.92
pEC50 [3]: 4.31

CC1(C)CCC(C)(C)c2cc(-c3cc(-c4ccc(C(=O)O)cc4)no3)ccc21
pEC50 [1]: 5.82

O=S(=O)(c1ccccc1)c1no[n+]([O-])c1S(=O)(=O)c1ccccc1
pEC50 [1]: 5.52
pEC50 [3]: 4.82

O=[N+]([O-])c1c(-c2ccccc2)n[o+]n1[O-]
pEC50 [1]: 4.28
pEC50 [3]: 4.35

N#Cc1no[n+]([O-])c1S(=O)(=O)c1ccccc1
pEC50 [1]: 5.13
pEC50 [3]: 4.53

[O-][n+]1onc(-c2ccccc2)c1-c1ccccc1
pEC50 [1]: < 4.00

Cc1no[n+]([O-])c1-c1ccccc1
pEC50 [1]: < 4.00

CCCCOc1nonc1S(=O)(=O)c1ccccc1
pEC50 [1]: 4.30
